CSC inhib: blocks cancer stem cells; cancer stem cell-like cells viability, luminescence; 300,000 compounds, 1.1% hits; AID 2717; inhibition, % at 7.5 µM; in the data active = inhibition above about 75%; inconclusive = no clear call, values can overlap the other calls; tested in HMLE shEcad cells
GRIN3A LBD mod: modulates the human NR3A ligand-binding domain; AID 1259313; 340,000 compounds, 2.5% hits; NR3A LBD differential scanning fluorimetry, Tm shift; 0% = protein alone, 100% = glycine-bound protein; Tm shift relative to glycine control, % at 25 µM;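 active = melting temperature shift of at least 10% of the positive control shift, at one fixed dose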
CHOP inhibitor: blocks CHOP induction under ER stress; CHO-K1 CHOP-promoter luciferase, tunicamycin-induced, 15-18 h; inhibition, % at 10 µM; 220,000 compounds, 3.8% hits; AID 2732;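 active = compounds that reduced the stress-induced luciferase reporter signal by more than about 70% of percent inhibition, limit read from the data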;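 note: 0% = tunicamycin plus vehicle and 100% = wells without tunicamycin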
PREPL inhibitor: inhibitors of human prolyl oligopeptidase-like enzyme PREPL. inhibition, % at 5.96 µM. recombinant PREPL, fluorescence polarization activity-based probe. 320,000 compounds, 0.68% hits. Q4J6C6; in the data active = inhibition above about 43%;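 note: 0% = enzyme with DMSO and 100% = wells lacking enzyme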
Target sequence (Q4J6C6 whole entry, looked up): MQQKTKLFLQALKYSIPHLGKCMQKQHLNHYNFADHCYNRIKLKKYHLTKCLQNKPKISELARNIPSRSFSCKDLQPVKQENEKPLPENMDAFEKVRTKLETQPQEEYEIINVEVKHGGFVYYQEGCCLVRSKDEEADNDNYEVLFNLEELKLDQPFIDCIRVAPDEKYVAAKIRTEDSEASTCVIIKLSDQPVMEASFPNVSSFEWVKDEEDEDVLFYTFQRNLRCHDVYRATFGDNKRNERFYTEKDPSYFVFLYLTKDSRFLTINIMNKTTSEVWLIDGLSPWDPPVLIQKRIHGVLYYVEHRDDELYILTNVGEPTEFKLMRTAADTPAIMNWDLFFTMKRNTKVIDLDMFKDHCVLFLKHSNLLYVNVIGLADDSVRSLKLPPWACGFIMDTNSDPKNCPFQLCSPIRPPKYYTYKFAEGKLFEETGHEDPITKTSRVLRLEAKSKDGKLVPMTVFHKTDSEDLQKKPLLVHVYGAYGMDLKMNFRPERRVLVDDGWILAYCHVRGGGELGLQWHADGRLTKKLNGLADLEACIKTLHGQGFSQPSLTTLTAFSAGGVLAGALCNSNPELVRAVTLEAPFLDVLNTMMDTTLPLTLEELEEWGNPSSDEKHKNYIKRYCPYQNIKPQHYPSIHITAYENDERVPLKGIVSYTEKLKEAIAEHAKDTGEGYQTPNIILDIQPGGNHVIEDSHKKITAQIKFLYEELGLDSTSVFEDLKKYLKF
T cruzi repl: blocks replication of Trypanosoma cruzi; T. cruzi beta-gal in NIH3T3, luminescence, 90 h; inhibition, % (test concentration not listed); 300,000 compounds, 1.4% hits;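 active = mean inhibition across valid replicates above about 55%, limit read from the data; inconclusive = mean below that limit but half or more replicates reach it; inactive = mean below it, under half of replicates reach it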;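 note: signal also drops with host cell toxicity which is not excluded here; 0% = plate median of DMSO wells and 100% = zero luminescence signal; higher percent means less beta-gal luminescence so fewer parasites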
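assay system = mouse NIH/3T3 fibroblasts infected with β-gal-expressing T. cruzi Tulahuen C4 | input = 5,000 NIH/3T3 host cells per well | buffer or medium = DMEM plus 2% FBS | timing = 3 h host attachment, then at least 90 h co-culture | measured by = GalScreen luminescence, 60 min | evaluation = luminescence reflecting intracellular parasite burden, expressed as percent inhibition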
Beta cell apopt: beta cell apoptosis inhibition | protection from apoptosis, % (test concentration not listed) | 300,000 compounds, 0.8% hits | INS-1E cytokine-induced death, ATP luminescence, 48 h; percent of positive-control rescue, neutral wells zero | AID 435005;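 active = Every replicate reaches about 75%, or at least half do and their mean reaches it too, limit read from the data; inconclusive = At least half of replicates reach the limit but their mean does not; inactive = Under half of replicates reach the limit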;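 note: 0% = cytokine-treated negative control wells and 100% = positive control rescue; higher means more ATP so stronger rescue from cytokine killing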
* = called active by the depositor; ? = inconclusive; . = no result given. Shown are actives, neighbours in structure and some others; about 6.7% of the full set was active somewhere.

SMILES	CSC inhib	GRIN3A LBD mod	CHOP inhibitor	PREPL inhibitor	T cruzi repl	Beta cell apopt
O=c1[nH]c(Cc2ccccc2)nc2scc(-c3ccccc3)c12	2	2	80*	-5	6	1
CCOc1ccc2[nH]c3c(N4CCN(c5ccccn5)CC4)ncnc3c2c1	47	-3	30	68*	17	14
COc1ccc(C2NCCc3c2[nH]c2ccccc32)cc1COc1ccc(F)cc1 (centres undefined)	?	-4	75*	38	49	104*
CC[C@]1(c2ccccc2OC)ON(c2ccccc2C(F)(F)F)C1=O	59	-21	.	2	.	87*
CCc1ccc2[nH]c(=O)c(CN(Cc3ccccc3OC)C(=O)Nc3ccccc3OC)cc2c1	-7	0	71*	14	62*	8
CC(=O)OC1COC(N2CCc3cc(Br)c([N+](=O)[O-])cc32)C(OC(C)=O)C1OC(C)=O (centres undefined)	-5	-1	89*	4	-4	0
CCc1ccc(-c2nnn(CCC(=O)OC)n2)cc1	-2	0	75*	4	-14	.
COc1cc2ccccc2cc1C(=O)N(CCN(C)C)c1nc2c(F)cc(F)cc2s1	5	2	.	-32	36	0
O=[N+]([O-])c1ccc(C2Oc3ccccc3C3CC(c4ccccc4)=NN32)s1 (centres undefined)	41	.	32	-30	.	22
COC(=O)c1ccc(Cn2nc(C)cc2C)cc1	-9	1	-24	-10	-14	-3
COc1cccc(N2CCN(CC(=O)Nc3ccc(-n4cnnn4)cc3)CC2)c1	-4	0	-5	7	4	7
CN1C/C(=C/c2cccnc2)C(=O)/C(=C/c2cccnc2)C1	4	20*	81*	0	.	0
Cc1ccc(Nc2nc(N)c([N+](=O)[O-])c(N3CCOCC3)n2)cc1C	-5	-5	13	30	14	-7
Cc1cccc(-c2nc(=S)c3c(o2)CCCC3)c1	-12	2	77*	9	-8	-5
COc1ccc(-n2nc(C(=O)Nc3nc4ccc(OC)cc4s3)c3ccccc3c2=O)c(OC)c1	20	.	88*	-5	-11	-15
CCCCCCSc1ccc([C@H]2N[C@@](Cc3ccccc3)(C(=O)OC)[C@H]3C(=O)N(C)C(=O)[C@@H]23)cc1	22	-8	.	-4	48	99*
COc1ccc(NCc2nnc(SCC(=O)Nc3nc(-c4ccccc4)cs3)n2-c2ccccc2)cc1	-4	12*	55	7	2	?
CCC(=O)NC(=S)Nc1ccc(NC(=O)c2ccco2)cc1	-3	3	-38	2	-9	3
CCOC(=O)c1ccc(-c2ccc3c(c2)CCC3)nc1C	-7	0	.	-2	0	-2
NS(=O)(=O)c1cccc(NC(=O)Nc2ccc(Cl)cc2)c1	-2	36*	12	-1	-7	6
Cc1cccc(N2CCN(S(=O)(=O)c3ccc4c(c3)CCCN4C(=O)C3CCC3)CC2C)c1 (centres undefined)	1	1	.	-94	32	26
CC1(c2ccccc2)CC(C)(C)N(C(N)=O)c2ccccc21 (centres undefined)	-10	-1	.	6	-5	-2
COCC(C)n1c(-c2ccc3c(c2)NC(=O)CO3)csc1=Nc1ccc(OC(F)F)cc1 (centres undefined)	23	-11	89*	31	16	23
Cc1ccc2c(c1)c(C)c(C)n2CC(O)Cn1nc(C)c(Br)c1C (centres undefined)	1	-2	86*	13	22	-10
CC(=O)Nc1ccc(S(=O)(=O)Nc2nccc(C)n2)cc1	-4	2	.	2	-2	-2
SMILES	CSC inhib	GRIN3A LBD mod	CHOP inhibitor	PREPL inhibitor	T cruzi repl	Beta cell apopt
O=C(O)c1sccc1Oc1ccc(NS(=O)(=O)c2ccc(Cl)cc2)cc1	-7	0	.	-3	-5	-2
COc1ccc(NC(=S)NNC(=O)c2ccco2)c(OC)c1	-3	1	.	11	-5	1
CCc1nccn1-c1cc(C(C)(C)C)nc2c(-c3ccc(Cl)cc3)cnn12	4	-6	15	-1	-25	.
O=C(Cc1ccccc1)N/N=C/c1ccc([N+](=O)[O-])s1	9	-2	-79	8	46	88*
Cn1cc([N+](=O)[O-])c(C(=O)Nc2ccc(C3CCCCC3)cc2)n1	117*	-1	13	1	26	-15
CCc1ccc(NC(=O)CCc2c(C)nn(-c3ccc(N4CCCCC4)nn3)c2C)cc1	5	-3	.	11	10	6
COc1ccc(C)cc1NC(=O)c1cc(S(=O)(=O)N2CCCCC2)ccc1N1CCOCC1	1	-2	.	2	.	11
O=C(COC(=O)c1ccc[nH]c1=O)NC1CCCCC1	-16	-1	7	1	-2	-8
CCn1cc([N+](=O)[O-])c(C(=O)Nc2nc3ccc(OC)cc3s2)n1	1	-1	4	-2	-11	2
CC1CC(C)CN(C(=O)COC(=O)c2ccc(Cl)nc2)C1 (centres undefined)	.	-2	.	.	.	.
O=C(CS(=O)(=O)c1ccccc1)Nc1ccc(Cl)cn1	0	-1	.	-12	-9	7
Cc1ccc(-c2cc(O)cc3sc(=O)oc23)cc1C	44	10*	20	-4	8	-11
Cc1cc2nc3ccc(=[N+](C)C)cc-3sc2cc1N	.	0	36	.	69*	.
CS(=O)(=O)c1ccc2nc(NC(=O)c3ccccc3Br)sc2c1	-3	0	.	5	-6	3
Cc1ccc(N=C2NC(=O)/C(=C\c3ccsc3)S2)c(C)c1	22	-16	72*	12	18	-6
CCOc1ccc(CN2CCN(Cc3nc4c(s3)CCCC4)CC2CCO)cc1 (centres undefined)	-3	0	25	12	57*	9
Cc1ccc(NC2CCCN(C(=O)CSc3ccncc3)C2)cc1C (centres undefined)	13	1	.	.	56*	-4
C=CCN1C(=O)C2C(C(=O)NC3CCCC3)C3C=CC2(O3)C1C(=O)NC1CCCC1 (centres undefined)	.	0	.	-1	-5	-2
CN(N)c1ccc2c(C(F)(F)F)cc(C(F)(F)F)nc2n1	5	0	10	-3	4	-5
O=C(CSCc1ccc(Cl)cc1)N/N=C/c1ccccc1	7	-6	-10	-62	1	-5
COc1ccc(S(=O)(=O)Nc2cccc3c2O[C@H](CN(C)S(=O)(=O)c2ccc(F)cc2)[C@H](C)CN([C@H](C)CO)C3=O)cc1	1	10*	.	8	.	-6
Cc1ccc(NC(=O)CN(C)C(=O)C(C)N2CCN(Cc3ccccc3C)CC2)cc1 (centres undefined)	.	-1	.	12	.	3

Compound activity (PubChem BioAssay)
